Assay results as given in PubChem BioAssay.
Unmarked numbers belong to inactive results. Inconclusive results are not listed. Activity calls are given as the source filed them.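 How the source made its calls, unless noted: active means RAM network inhibition above 8.4% in each of two replicates, 3 SD over the compound average; inconclusive means above 8.4% inhibition in only one replicate; inactive means 8.4% inhibition or less in each replicate.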

Columns and labels:
[1] = OD615 S. cerevisiae growth inhibition, permissive medium, pilot counter-assay, permissive growth control for S. cerevisiae lifespan shortening project (AID 705;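 active means growth inhibition above 25% in both replicates, a cutoff set 3 SD above the mean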); details: OD615, 24 h, at 10 µM, stronger effect = higher value
Summary of the method: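 System – S. cerevisiae with engineered DeaD lifespan system · Buffer or medium – SC raffinose/galactose permissive medium · Schedule – cells pre-grown 4 h, then 24 h compound exposure, 30 °C humidified · Technique – culture turbidity as optical density at 615 nm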

[2] = Restrictive medium S. cerevisiae growth inhibition, OD615, pilot screen of yeast lifespan reduction project, restrictive growth control (AID 706;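 active means growth inhibition above a set limit, 3 SD over mean compound inhibition, in both replicates, cut at about 43% in these data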;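 further: modified DeaD lifespan yeast strain shifted to restrictive glucose medium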); details: OD615, 48 h, at 10 µM, stronger effect = higher value
Summary of the method: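 Material: engineered S. cerevisiae DeaD strain / Medium: glucose-based CSMM-D restrictive medium / Compound: single dose of 10 µM compound final, 0.25% DMSO / Timing: 4 h pre-incubation, 48 h exposure at 30 °C / Technique: OD615 absorbance reading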

[3] = viability gain of MRP-1-high H69AR cells under doxorubicin, pilot screen, MRP-1 activator project, CellTiter-Glo, duplicate (AID 807;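 active means viability increase at or above a cutoff of the median across tested compounds plus 3 SD, cut at about 8.5% in these data, passing the limit was not always enough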;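 further: compound pretreatment 18-22 h then 72 h combined with doxorubicin; 0% = doxorubicin alone and 100% = vehicle without doxorubicin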); details: H69AR viability with doxorubicin, CellTiter-Glo luminescence; at 10 µM; stronger effect = higher value
[4] = growth suppression of beta-catenin knockout HCT116, pilot screen, human colon tumor cells (AID 823;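 active means cell viability at or below a set limit in both duplicate runs, the limit being the all-compound median minus 4 SD, cut at about 23% in these data, passing the limit was not always enough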;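 further: 0% = wells killed by 20 µM Hyamine and 100% = untreated DMSO cell wells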); details: CellTiter-Glo, 60 h, at 10 µM, stronger effect = lower value
[5] = growth suppression of PTEN-deleted HCT116, pilot screen, cell-based, HCT116 clonal line, CellTiter-Glo (AID 824;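 active means viability at or below 27.92% in each of two runs, the all-compound median minus 4 SD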;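 further: 0% = 20 µM Hyamine control and 100% = vehicle cell control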); details: 60 h, at 10 µM, stronger effect = lower value
[6] = inhibitors of the yeast RAM network, pilot screen, dse1pr::URA3 reporter, 5-FOA selection (AID 869;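 active means inhibition over a set limit, the all-compound mean plus 3 SD, in both replicate runs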;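 further: 0% = DMSO wells with no growth and 100% = 10 µM 1-NA-PP1 with full growth; RAM network block rescues cells from 5-FOA so hits raise OD615 growth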); details: S. cerevisiae dse1pr::URA3 5-FOA growth, OD615, 2 d; at 10 µM; stronger effect = higher value; strain carries analog-sensitive mutant Cbk1 kinase
[7] = RAM signaling pathway blockade in yeast – S. cerevisiae, Pdr1DBD-CYC8 efflux-inhibited sensitized strain, primary screen (AID 1298);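 further: 0% = DMSO untreated cells without growth and 100% = 10 µM 1-NA-PP1 full growth; higher means more yeast growth rescued from 5-FOA killing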; details: S. cerevisiae cbk1-as DSE1-URA3 strain, 5-FOA growth OD615, 2 d; at 50 µM; stronger effect = higher value

| SMILES | growth inhibition [1] | growth inhibition [2] | viability increase [3] | viability [4] | viability [5] | inhibition [6] | RAM network inhibition [7] |
| --- | --- | --- | --- | --- | --- | --- | --- |
| N=c1n(CCOc2ccccc2)c2ccccc2n1CCN1CCOCC1 | -1.46% | 6.28% | -3.52% | 82.5% | 85.8% | 0.845% | -0.47% |
| CCOC(=O)c1ccc(N=c2sc(C(=O)OC)cc(=O)n2CCCN2CCOCC2)cc1 | -4.99% | -3.88% | -8.16% | 57.4% | 52.6% | 2.12% | 2.6% |
| Clc1ccccc1-c1ccc(/C=N/n2cnnc2)o1 | -1.67% | 11.9% | -1.41% | 102% | 95.1% | 1.61% | 4.98% |
| Cc1cc(Nc2ccccc2Br)n2nc(C)nc2n1 | -3.05% | -13.3% | -2.64% | 107% | 98.2% | 1.9% | -1.82% |
| O=C(NC1CCCc2ccccc21)C1CCN(C(=O)c2sccc2-n2cccc2)CC1 (stereo not given) | -5.99% | -8.89% | -4.24% | 84.7% | 78.7% | -0.305% | 4.28% |
| COC(=O)C1CCN(C(c2ccc(OC)c(OC)c2)c2sc3nc(C)nn3c2O)CC1 (stereo not given) | 7.23% | 4.6% | 0.34% | 109% | 96.9% | -1.08% | 2.68% |
| CCC(=O)Nc1cccc(-c2nnc(SCC(=O)c3ccccc3)n2C)c1 | 0.325% | 45.9% (active) | -1.76% | 91.7% | 92.6% | 0% | 4.95% |
| CN(C)CCNc1nc2c(c(=O)[nH]c(=O)n2C)n1CCCc1ccccc1 | -14.9% | 4.34% | -1.16% | 93.1% | 93.9% | 2.04% | 0.47% |
| Cc1ccc(C)c(C(=O)CSc2n[nH]c(C)n2)c1 | 0.045% | 11.3% | -0.91% | 102% | 102% | 1.77% | 1.5% |
| O=C(NCc1ccco1)C1CCN(c2nnc(-n3cccc3)s2)CC1 | 3.71% | -3.18% | -3.76% | 97.2% | 95.8% | 0.985% | 5.26% |
| CN1CCN(S(=O)(=O)c2ccc(-c3ccc(S(=O)(=O)N4CCN(C)CC4)cc3)cc2)CC1 | -23.4% | -19.1% | 0.84% | 96.5% | 96.2% | 0.68% | 0.57% |
| O=C(CSc1nnc(Cc2cc(=O)[nH]c(=O)[nH]2)n1-c1ccc(Cl)cc1)NC1CCCC1 | -14.1% | -17.7% | -0.76% | 108% | 104% | 1.92% | 0.32% |
| CCc1nnc(NC(=O)CCC(=O)O)s1 | -7.04% | -5.46% | 0.56% | 98.3% | 96.3% | 0.815% | 2.03% |
| CCOC(=O)c1[nH]c2ccccc2c1NC(=O)c1ccc2c(c1)OCO2 | -2.92% | -6.88% | -4.72% | 85.6% | 85.6% | 1.8% | 2.88% |
| O=C(c1ccco1)N1CCN(c2nc3ccsc3c(=O)s2)CC1 | -0.135% | 6.59% | -3.19% | 97.1% | 94.3% | 2.1% | 5.38% |
| CCCc1ccc(Oc2c(-c3ccc(O)c(C)c3O)n[nH]c2C)cc1 | 93.6% (active) | 87.5% (active) | -2.16% | 72.3% | 74.3% | -2.1% | -1.26% |
| Cc1nn(-c2ccccc2)c2sc(C(=O)OCN3C(=O)c4ccccc4C3=O)cc12 | -8.01% | -6.25% | -3.32% | 83.6% | 85.2% | 2.55% | 4.24% |
| Cc1cc(C)nc(NS(=O)(=O)c2ccc(NC(=O)C3CC(=O)N(c4ccccc4)C3)cc2)n1 (stereo not given) | -4.82% | 7.38% | 1.33% | 104% | 100% | 1.81% | 3.68% |

| SMILES | growth inhibition [1] | growth inhibition [2] | viability increase [3] | viability [4] | viability [5] | inhibition [6] | RAM network inhibition [7] |
| --- | --- | --- | --- | --- | --- | --- | --- |
| CC1Cc2ccccc2N1C(=O)c1ccc2snnc2c1 (stereo not given) | -1.7% | -9.59% | -3.96% | 95% | 96.8% | 0.79% | 6.74% |
| Cc1csc2nc(CNS(=O)(=O)c3ccc4c(c3)CCCC4)cn12 | -17.5% | 0.8% | -0.44% | 101% | 93.2% | 1.17% | 0.48% |
| Cc1cc(Nc2ccc(F)c(Cl)c2)n2nc(C)nc2n1 | 1.03% | 15.8% | -3.61% | 97.2% | 92.4% | 1.94% | 0.68% |
| O=C(Nc1ccc(Cl)cn1)c1cccc(F)c1 | -8.65% | 3.83% | -5.84% | 37% | 33.9% | 0.27% | 1.17% |
| c1ccc(COc2ccc(Nc3ncnc4nc[nH]c34)cc2)cc1 | -2.53% | 7.49% | -0.86% | 85.7% | 83% | 0.435% | 4.8% |
| COC(=O)C1C(=O)CC(C)(O)C(C(=O)OC)C1c1ccc2c(c1)OCO2 (stereo not given) | -10.3% | -17% | 0.03% | 92.3% | 98.5% | 1.74% | 0.48% |
| CC1(C)CC2(CC(C)(C)N1)OC(=O)N1CCc3ccccc3C12C (stereo not given) | -4.17% | -7.5% | -1.65% | 106% | 97.9% | 2.3% | 6.97% |
| Cc1ccc2oc(=O)c3cnn(CC(=O)N4CCc5ccccc5C4)c3c2c1 | -10.4% | -4.8% | -0.98% | 93.5% | 92.1% | 1.77% | 3.4% |
| CCC(=O)Nc1nnc(-c2ccco2)o1 | -3.92% | -4.75% | -0.45% | 93.8% | 102% | 0.105% | 4.9% |
| CCOc1ccc(C(=O)Nc2c3c(nn2-c2ccc(C)cc2)CS(=O)C3)cc1OCC (stereo not given) | 2.17% | -3.32% | -1.84% | 97.6% | 104% | 2.23% | 8.77% |
| Clc1ccc(-c2nnn(Cc3nc4ccccc4s3)n2)cc1 | -2.44% | -17.7% | -2.27% | 92.6% | 96.6% | 0.615% | 2.46% |
| CC(=O)NCc1nc2ccccc2n1Cc1ccccc1C | 2.5% | -3.57% | -2.27% | 101% | 95.7% | 1.05% | 2.57% |
| CC1CCCC(NC(=O)Cn2cc3c(n2)CCCCC3)C1C (stereo not given) | -16% | -6.99% | 0.62% | 95.7% | 90.8% | -0.355% | 0.1% |
| COc1ccc(OC)c(S(=O)(=O)NCc2cn3c(C)csc3n2)c1 | -10.1% | 5.41% | -1.77% | 103% | 96.5% | 0.045% | 5.95% |
| O=C1c2ccccc2C(Nc2ccc(Cl)cn2)N1c1ccccn1 (stereo not given) | -15.4% | 0.32% | -4.01% | 75.1% | 81.1% | 2.39% | 8.97% |
| O=C(Nc1ccc2nc(-c3cccnc3)[nH]c2c1)c1ccco1 | -2% | -20.3% | -2.85% | 100% | 97.4% | 0.845% | 4.67% |
| Cc1noc(C(=O)Nc2c(C)n(C)n(-c3ccccc3)c2=O)c1Cl | -13.3% | -16.6% | -2.04% | 95% | 98.7% | 1.79% | 0.38% |
